Experimental data from article PMC7612593 (Nature, 2022).
Values belong to the compound of their own block, whether it stands above or below them.

Tests used:
α4β3 GABAAR = α4β3 GABAAR (Homo sapiens, UniProt P28472+P48169); assay: whole-cell patch clamp electrophysiology on α4β3 cells; type: cell-based; details: for enhancement of GABA current by histamine: 300 μM histamine with 100 nM GABA
Outline: (§1)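 Cells on coverslips were induced with tetracycline (2 μg/ml, 28–32 h); β3δ cells were the β3 line transiently transfected with δ. Whole-cell clamp at –50 mV, 20–22 °C, pH 7.4 bath, KCl/Mg-ATP pipette. […] One-way ANOVA.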

α4β3δ GABAAR [1] = target: α4β3δ GABAAR (Homo sapiens, UniProt O14764+P28472+P48169); assay: whole-cell patch clamp electrophysiology on the α4β3δ cell line; type: cell-based; details: for receptors gated, % of total receptors gated by 10 mM GABA + 30 μM Etomidate: 10 mM each ligand, 2 s first pulse of two-pulse protocol, mean ± SD; for Hill coefficient: Hill plot of normalized peak amplitude against agonist concentration
β3 GABAAR = target: T1, β3 GABAAR (Homo sapiens, UniProt P28472); assay: whole-cell patch clamp electrophysiology on β3 cells; type: cell-based; details: for enhancement of GABA current by histamine: 300 μM histamine with 100 nM GABA
T1 sequence (P28472 26-473): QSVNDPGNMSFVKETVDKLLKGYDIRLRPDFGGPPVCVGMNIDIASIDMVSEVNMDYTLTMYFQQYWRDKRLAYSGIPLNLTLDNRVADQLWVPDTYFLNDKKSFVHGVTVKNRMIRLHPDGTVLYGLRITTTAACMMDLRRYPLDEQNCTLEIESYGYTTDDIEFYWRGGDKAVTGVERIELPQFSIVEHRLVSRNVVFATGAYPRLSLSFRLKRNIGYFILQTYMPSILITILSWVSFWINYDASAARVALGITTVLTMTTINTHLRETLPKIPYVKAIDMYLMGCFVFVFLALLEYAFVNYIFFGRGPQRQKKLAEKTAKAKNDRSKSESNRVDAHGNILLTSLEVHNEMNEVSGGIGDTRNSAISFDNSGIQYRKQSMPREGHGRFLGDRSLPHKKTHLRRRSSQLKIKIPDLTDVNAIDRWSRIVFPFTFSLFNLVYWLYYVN
Outline: as §1

β3δ GABAAR = target: T2, β3δ GABAAR (Homo sapiens, UniProt O14764+P28472); assay: whole-cell patch clamp electrophysiology on β3δ cells; type: cell-based; details: for enhancement of GABA current by histamine: 300 μM histamine with 100 nM GABA
T2 sequence (P28472 26-473): T1 sequence (P28472 26-473)
T2 sequence (O14764 17-452 limits assumed): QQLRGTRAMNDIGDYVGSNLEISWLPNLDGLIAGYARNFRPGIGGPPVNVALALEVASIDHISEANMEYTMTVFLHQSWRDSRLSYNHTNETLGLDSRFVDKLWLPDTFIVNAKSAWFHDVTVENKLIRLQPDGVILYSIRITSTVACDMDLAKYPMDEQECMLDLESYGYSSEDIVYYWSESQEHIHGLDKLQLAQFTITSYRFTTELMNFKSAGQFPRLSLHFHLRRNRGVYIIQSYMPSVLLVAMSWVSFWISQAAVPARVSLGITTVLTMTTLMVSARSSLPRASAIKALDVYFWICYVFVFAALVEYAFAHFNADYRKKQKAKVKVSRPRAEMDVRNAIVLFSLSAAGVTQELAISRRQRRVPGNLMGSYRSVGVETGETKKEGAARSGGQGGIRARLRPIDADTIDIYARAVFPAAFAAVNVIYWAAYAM
Outline: as §1

α1β3γ2 GABAAR = α1β3γ2 GABAAR (Homo sapiens, UniProt P14867+P18507+P28472); assay: radioligand assay, competition with pre-bound [3H]Ro15-4513, α1β3γ2 cell line; type: binding; details: membranes from α1β3γ2 cell line
α4β3γ2 GABAAR = α4β3γ2 GABAAR (Homo sapiens, UniProt P18507+P28472+P48169); assay: radioligand assay, competition with pre-bound [3H]Ro15-4513, α4β3γ2 cell pool; type: binding; details: membranes from α4β3γ2 cell pool
α4β3δ GABAAR [2] = details: cited from earlier work

- activation of currents by GABA (α4β3 GABAAR; 100 nM GABA): barely
- activation of currents by GABA (α4β3δ GABAAR [1]; 100 nM GABA): robustly activates currents
- receptors gated, % of total receptors gated by 10 mM GABA + 30 μM Etomidate (α4β3δ GABAAR [1]): 15.0 ± 6.0%
- time for deactivating current to reach 50% of its original value (α4β3δ GABAAR [1]; 200 ms pulse of 10 μM GABA in the absence of histamine): 2.7 ± 0.7 s
- Hill coefficient (α4β3δ GABAAR [1]): 0.9
- gating by GABA (β3 GABAAR; 200 μM GABA, 8 s pulse): not gated
- gating by GABA (β3δ GABAAR; 200 μM GABA, 8 s pulse): not gated
SMILES: NCCCC(=O)O [GABA, γ-aminobutyric acid]

SMILES: CCOC(=O)c1ncn2c1CN(C)C(=O)c1cc(N=[N+]=[N-])ccc1-2 [Ro15-4513]
- effect on GABA currents (α4β3δ GABAAR [1]; whole-cell electrophysiology recordings, α4β3δ cell line): little effect
- binding of Ro15-4513 (α1β3γ2 GABAAR): binds
- binding of Ro15-4513 (α4β3γ2 GABAAR): binds

SMILES: Oc1noc2c1CCNC2 [THIP, 4,5,6,7-tetrahydroisoxazolo[5,4-c]pyridin-3-ol]
- potency and efficacy at α4β3δ relative to other receptors subtypes (α4β3δ GABAAR [2]): higher potency and supramaximal efficacy

- enhancement of GABA current by histamine (α4β3 GABAAR): Only modest responses
- enhancement of GABA current by histamine (α4β3 GABAAR; listed as Histamine): only modestly
- fast and slow time constants of deactivation (α4β3δ GABAAR [1]; 10 μM GABA pulse in the presence of 100 μM histamine, P = 0.03): decreased significantly
- fraction of receptors with slow deactivation (α4β3δ GABAAR [1]; 10 μM GABA pulse in the presence of 100 μM histamine, P = 0.04): increased
- enhancement of GABA current by histamine (α4β3δ GABAAR [1]; 300 μM histamine with 100 nM GABA): robustly enhances
- receptors gated, % of total receptors gated by 10 mM GABA + 30 μM Etomidate (α4β3δ GABAAR [1]): 50.2 ± 11.0%
- time for deactivating current to reach 50% of its original value (α4β3δ GABAAR [1]; 200 ms pulse of 10 μM GABA in the presence of 100 μM histamine): 1.0 ± 0.4 s
- decrease in peak current amplitude of the deactivating currents (α4β3δ GABAAR [1]; 200 ms pulse of 10 μM GABA, pre-application of 100 μM histamine, n = 4 cells): 74.5 ± 11.9%
- Hill coefficient (α4β3δ GABAAR [1]): 1.1
- deactivation of currents following a brief pulse of 10 μM GABA (α4β3δ GABAAR [1]; continuous presence of 100 μM histamine): accelerated
- efficacy of histamine relative to GABA (α4β3δ GABAAR [1]; whole-cell currents): 3 fold
- enhancement of GABA current by histamine (β3 GABAAR): Only modest responses
- enhancement of GABA current by histamine (β3 GABAAR; listed as Histamine): only modestly
- enhancement of GABA current by histamine (β3δ GABAAR): Only modest responses
- enhancement of GABA current by histamine (β3δ GABAAR; listed as Histamine): only modestly
SMILES: NCCc1c[nH]cn1 [histamine]
